Where two headings read alike, the source gives them in different places.
Assays:
[1] = type: physicochemical
Outline: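 Test compound stock (0.75 mg/mL in N,N-dimethylformamide) was diluted to 150 μg/mL in phosphate buffers (pH 1.85–10.97, set at 25 °C). Solutions in glass tubes were held in a thermostat bath at 25, 37, 60, 80 or 100 °C. Aliquots were taken at 0–24 h, ice-quenched, diluted tenfold in methanol, filtered (0.22 µm) and run by C18 RP-HPLC (UV 396 nm). Half-life = ln2/k; activation parameters came from Arrhenius relationship.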

Influence of oxidation = type: physicochemical; settings: H2O2 3%, 10% and 30%
Outline: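 Test compound solutions (150 μg/mL) containing 3%, 10% or 30% H₂O₂ were incubated at 25 °C. Samples taken at 0, 2, 5, 10, 20 and 30 min were ice-quenched, diluted tenfold with methanol, filtered (0.22 µm) and quantified by isocratic C18 RP-HPLC (UV 396 nm). Rate constants were derived from plots of ln(Ct/C0) against time.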

Influence of irradiation = type: physicochemical; settings: solution under indirect daylight at room temperature, after 15 min
Outline: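 A 150 μg/mL test compound solution was exposed to daylight at 25 °C, alongside a light-shielded control. Content was measured by C18 RP-HPLC using acetonitrile–phosphate buffer (35:65, pH 6.5) at 1 mL/min, 30 °C, with UV detection at 396 nm.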

[2] = cited from earlier work

pH of maximum stability ([1]; 25 °C, pH 1.85 to 10.97): ~10.97 | half-life at 150 μg/mL ([1]; aqueous phosphate buffer, pH 1.85, half-time (t1/2), pH 1.85, 25 °C): 43.3 h | half-life at 150 μg/mL ([1]; aqueous phosphate buffer, pH 1.85, half-time (t1/2), pH 1.85, 37 °C): 33.6 h | half-life at 150 μg/mL ([1]; aqueous phosphate buffer, pH 1.85, half-time (t1/2), pH 1.85, 60 °C): 29.6 h | half-life at 150 μg/mL ([1]; aqueous phosphate buffer, pH 1.85, half-time (t1/2), pH 1.85, 80 °C): 24.6 h | half-life at 150 μg/mL ([1]; aqueous phosphate buffer, pH 1.85, half-time (t1/2), pH 1.85, 100 °C): 10.6 h | half-life at 150 μg/mL ([1]; aqueous phosphate buffer, pH 3.13, half-time (t1/2), pH 3.13, 25 °C): 43.6 h | half-life at 150 μg/mL ([1]; aqueous phosphate buffer, pH 3.13, half-time (t1/2), pH 3.13, 37 °C): 35.7 h | half-life at 150 μg/mL ([1]; aqueous phosphate buffer, pH 3.13, half-time (t1/2), pH 3.13, 60 °C): 33.6 h | half-life at 150 μg/mL ([1]; aqueous phosphate buffer, pH 3.13, half-time (t1/2), pH 3.13, 80 °C): 23.3 h | half-life at 150 μg/mL ([1]; aqueous phosphate buffer, pH 3.13, half-time (t1/2), pH 3.13, 100 °C): 11.1 h | half-life at 150 μg/mL ([1]; aqueous phosphate buffer, pH 5, half-time (t1/2), pH 5.00, 25 °C): 116 h | half-life at 150 μg/mL ([1]; aqueous phosphate buffer, pH 5, half-time (t1/2), pH 5.00, 37 °C): 60.3 h | half-life at 150 μg/mL ([1]; aqueous phosphate buffer, pH 5, half-time (t1/2), pH 5.00, 60 °C): 36.3 h | half-life at 150 μg/mL ([1]; aqueous phosphate buffer, pH 5, half-time (t1/2), pH 5.00, 80 °C): 22.9 h | half-life at 150 μg/mL ([1]; aqueous phosphate buffer, pH 5, half-time (t1/2), pH 5.00, 100 °C): 9.67 h | △H^‡ (enthalpy of activation) ([1]; pH 1.85): 2.806 kcal/mol | △S^‡ (entropy of activation) ([1]; pH 1.85): −647.95 J/K/mol | Rate constant (k) ([1]; pH 1.85, 25 °C): 0.0160 h⁻¹ | Rate constant (k) ([1]; pH 1.85, 37 °C): 0.0206 h⁻¹ | Rate constant (k) ([1]; pH 1.85, 60 °C): 0.0234 h⁻¹ | Rate constant (k) ([1]; pH 1.85, 80 °C): 0.0282 h⁻¹ | Rate constant (k) ([1]; pH 1.85, 100 °C): 0.0655 h⁻¹ | Ea (activation energy) ([1]; pH 1.85, Arrhenius plot 25–100 °C): 3.468 kcal/mol | △H^‡ (enthalpy of activation) ([1]; pH 3.13): 2.885 kcal/mol | △S^‡ (entropy of activation) ([1]; pH 3.13): −646.94 J/K/mol | Rate constant (k) ([1]; pH 3.13, 25 °C): 0.0159 h⁻¹ | Rate constant (k) ([1]; pH 3.13, 37 °C): 0.0194 h⁻¹ | Rate constant (k) ([1]; pH 3.13, 60 °C): 0.0206 h⁻¹ | Rate constant (k) ([1]; pH 3.13, 80 °C): 0.0297 h⁻¹ | Rate constant (k) ([1]; pH 3.13, 100 °C): 0.0627 h⁻¹ | Ea (activation energy) ([1]; pH 3.13, Arrhenius plot 25–100 °C): 3.549 kcal/mol | △H^‡ (enthalpy of activation) ([1]; pH 5.00): 6.03 kcal/mol | △S^‡ (entropy of activation) ([1]; pH 5.00): −607.24 J/K/mol | Rate constant (k) ([1]; pH 5.00, 25 °C): 0.0060 h⁻¹ | Rate constant (k) ([1]; pH 5.00, 37 °C): 0.0115 h⁻¹ | Rate constant (k) ([1]; pH 5.00, 60 °C): 0.0191 h⁻¹ | Rate constant (k) ([1]; pH 5.00, 80 °C): 0.0302 h⁻¹ | Rate constant (k) ([1]; pH 5.00, 100 °C): 0.0717 h⁻¹ | Ea (activation energy) ([1]; pH 5.00, Arrhenius plot 25–100 °C): 6.692 kcal/mol | △H^‡ (enthalpy of activation) ([1]; pH 7.10): 6.217 kcal/mol | △S^‡ (entropy of activation) ([1]; pH 7.10): −604.87 J/K/mol | Rate constant (k) ([1]; pH 7.10, 25 °C): 0.0043 h⁻¹ | Rate constant (k) ([1]; pH 7.10, 37 °C): 0.0153 h⁻¹ | Rate constant (k) ([1]; pH 7.10, 60 °C): 0.0195 h⁻¹ | Rate constant (k) ([1]; pH 7.10, 80 °C): 0.0280 h⁻¹ | Rate constant (k) ([1]; pH 7.10, 100 °C): 0.0695 h⁻¹ | Ea (activation energy) ([1]; pH 7.10, Arrhenius plot 25–100 °C): 6.879 kcal/mol | △H^‡ (enthalpy of activation) ([1]; pH 9.08): 7.012 kcal/mol | △S^‡ (entropy of activation) ([1]; pH 9.08): −594.83 J/K/mol | Rate constant (k) ([1]; pH 9.08, 25 °C): 0.0033 h⁻¹ | Rate constant (k) ([1]; pH 9.08, 37 °C): 0.0122 h⁻¹ | Rate constant (k) ([1]; pH 9.08, 60 °C): 0.0194 h⁻¹ | Rate constant (k) ([1]; pH 9.08, 80 °C): 0.0264 h⁻¹ | Rate constant (k) ([1]; pH 9.08, 100 °C): 0.0690 h⁻¹ | Ea (activation energy) ([1]; pH 9.08, Arrhenius plot 25–100 °C): 7.674 kcal/mol | △H^‡ (enthalpy of activation) ([1]; pH 10.97): 10.38 kcal/mol | △S^‡ (entropy of activation) ([1]; pH 10.97): −552.37 J/K/mol | Rate constant (k) ([1]; pH 10.97, 25 °C): 0.0016 h⁻¹ | shelf-life (t0.9) ([1]; pH 10.97, 25 °C): 65.88 | Rate constant (k) ([1]; pH 10.97, 37 °C): 0.0036 h⁻¹ | shelf-life (t0.9) ([1]; pH 10.97, 37 °C): 29.28 | Rate constant (k) ([1]; pH 10.97, 60 °C): 0.0140 h⁻¹ | shelf-life (t0.9) ([1]; pH 10.97, 60 °C): 7.53 | Rate constant (k) ([1]; pH 10.97, 80 °C): 0.0267 h⁻¹ | shelf-life (t0.9) ([1]; pH 10.97, 80 °C): 3.95 | Rate constant (k) ([1]; pH 10.97, 100 °C): 0.0724 h⁻¹ | shelf-life (t0.9) ([1]; pH 10.97, 100 °C): 1.46 | Ea (activation energy) ([1]; pH 10.97, Arrhenius plot 25–100 °C): 11.04 kcal/mol | half-life at 150 μg/mL ([1]; phosphate buffer, pH 7.1, half-time (t1/2), pH 7.10, 25 °C): 161 h | half-life at 150 μg/mL ([1]; phosphate buffer, pH 7.1, half-time (t1/2), pH 7.10, 37 °C): 45.3 h | half-life at 150 μg/mL ([1]; phosphate buffer, pH 7.1, half-time (t1/2), pH 7.10, 60 °C): 35.5 h | half-life at 150 μg/mL ([1]; phosphate buffer, pH 7.1, half-time (t1/2), pH 7.10, 80 °C): 24.8 h | half-life at 150 μg/mL ([1]; phosphate buffer, pH 7.1, half-time (t1/2), pH 7.10, 100 °C): 9.97 h | half-life at 150 μg/mL ([1]; phosphate buffer, pH 9.08, half-time (t1/2), pH 9.08, 25 °C): 210 h | half-life at 150 μg/mL ([1]; phosphate buffer, pH 9.08, half-time (t1/2), pH 9.08, 37 °C): 56.8 h | half-life at 150 μg/mL ([1]; phosphate buffer, pH 9.08, half-time (t1/2), pH 9.08, 60 °C): 35.7 h | half-life at 150 μg/mL ([1]; phosphate buffer, pH 9.08, half-time (t1/2), pH 9.08, 80 °C): 26.2 h | half-life at 150 μg/mL ([1]; phosphate buffer, pH 9.08, half-time (t1/2), pH 9.08, 100 °C): 10 h | half-life at 150 μg/mL ([1]; phosphate buffer, pH 10.97, half-time (t1/2), pH 10.97, 25 °C): 433 h | half-life at 150 μg/mL ([1]; phosphate buffer, pH 10.97, half-time (t1/2), pH 10.97, 37 °C): 192 h | half-life at 150 μg/mL ([1]; phosphate buffer, pH 10.97, half-time (t1/2), pH 10.97, 60 °C): 49.5 h | half-life at 150 μg/mL ([1]; phosphate buffer, pH 10.97, half-time (t1/2), pH 10.97, 80 °C): 26 h | half-life at 150 μg/mL ([1]; phosphate buffer, pH 10.97, half-time (t1/2), pH 10.97, 100 °C): 9.57 h | reaction order of degradation ([1]; plot of ln(Ct/C0) against time, all degradation conditions): first-order | stability under oxidation conditions (Influence of oxidation): extremely unstable | content of epalrestat relative to that protected from light (Influence of irradiation): a third
Structure (SMILES): CC(/C=C1\SC(=S)N(CC(=O)O)C1=O)=C\c1ccccc1 [epalrestat, 5-[(1Z,2E)− 2-methyl-3-phenylpropenylidene]-4-oxo-2-thioxo-3-thiazolidie acetic acid]
behaviour of epalrestat powder on exposure to light [2]: gradually fades in color and decomposes on exposure to light

From paper PMC6931074 (Journal of Pharmaceutical Analysis, 2018)
